No end group written: not given here.
Legend:
[1] = system: humans with NGT, IGT, or T2DM; assay: Graded glucose infusion; assay type: in vivo, human; conditions: for increase of ISR iAUC during the first 40 min compared with albumin: P ≤0.0005; for increase of 240-min ISR iAUC/glucose iAUC compared with albumin: P ≤0.007 vs. albumin
How it was run: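 Subjects fasted 10 h. Arterialized venous blood was drawn from a hand heated to 50–55°C. Glucose ≥120 mg/dL was lowered to 100–120 mg/dL with IV insulin (∼0.01 units/kg every 30 min), then held stable 20 min. Four blinded 240-min GGIs ≥2 weeks apart gave IV peptide or albumin (peptides 4 pmol·kg−1·min−1 in saline/1% albumin). Glucose measured by glucose oxidase; C-peptide by chemiluminescent immunometric assay; ISR by stochastic deconvolution; iAUCs; mixed-effects models, one-tailed t tests.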

[2] = system: healthy individuals and persons with T2DM; conditions: iv infusion 4 pmol/kg/min, cited from earlier work
[3] = system: humans with NGT, IGT, or T2DM; assay: Symptomatic effects of peptide infusions; assay type: in vivo, human; conditions: all three groups; for subjects with mild diarrhea and/or loose stools: within several hours of the infusion
[4] = Plasma IR-GIP and IR-xenin levels during and after peptide infusion; assay type: in vivo; conditions: human, iv, 4 pmol ⋅ kg^−1 ⋅ min^−1
How it was run: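 Peptides were infused IV at 4 pmol·kg−1·min−1 in saline with 1% albumin during the graded glucose infusion. Plasma IR-GIP was measured by total-GIP ELISA and IR-xenin by an in-house ELISA. IR-xenin half-life came from levels sampled after infusions stopped (n = 6).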

[5] = system: healthy humans; conditions: intravenous infusion of neurotensin alone; cited from earlier work

Compound | ISR iAUC during the first 40 min of the GGI ([1]; subjects with IGT, G+X vs GIP alone P = 0.002) | increase of ISR iAUC during the first 40 min compared with albumin ([1]; subjects with IGT) | increase of 240-min ISR iAUC/glucose iAUC compared with albumin ([1]; subjects with IGT) | time of peak early insulin secretory response (ISR) ([1]; subjects with IGT, time into the infusions) | ISR iAUC during the first 40 min of the GGI ([1]; subjects with NGT, G+X vs GIP alone P = 0.048) | increase of ISR iAUC during the first 40 min compared with albumin ([1]; subjects with NGT) | increase of 240-min ISR iAUC/glucose iAUC compared with albumin ([1]; subjects with NGT) | time of peak early insulin secretory response (ISR) ([1]; subjects with NGT, time into the GGI) | ISR iAUC during the first 40 min of the GGI ([1]; subjects with T2DM, G+X vs GIP alone P = 0.18) | increase of ISR iAUC during the first 40 min compared with albumin ([1]; subjects with T2DM) | increase of 240-min ISR iAUC/glucose iAUC compared with albumin ([1]; subjects with T2DM) | increase of insulin release during a hyperglycemic clamp ([2]; healthy individuals) | effect on insulin release during a hyperglycemic clamp ([2]; persons with T2DM) | increase of resting heart rate [3] | reduction of mean arterial blood pressure [3] | subjects with mild diarrhea and/or loose stools [3] | half-life [4] | change in blood pressure or plasma levels of glucose, insulin, or glucagon [5]
CC[C@H](C)[C@H](NC(=O)[C@H](CO)NC(=O)[C@H](Cc1ccc(O)cc1)NC(=O)[C@H](CC(=O)O)NC(=O)[C@H](CO)NC(=O)[C@@H](NC(=O)[C@H](Cc1ccccc1)NC(=O)[C@@H](NC(=O)CNC(=O)[C@H](CCC(=O)O)NC(=O)[C@H](C)NC(=O)[C@@H](N)Cc1ccc(O)cc1)[C@@H](C)O)[C@@H](C)CC)C(=O)N[C@@H](C)C(=O)N[C@@H](CCSC)C(=O)N[C@@H](CC(=O)O)C(=O)N[C@@H](CCCCN)C(=O)N[C@H](C(=O)N[C@@H](Cc1c[nH]cn1)C(=O)N[C@@H](CCC(N)=O)C(=O)N[C@@H](CCC(N)=O)C(=O)N[C@@H](CC(=O)O)C(=O)N[C@@H](Cc1ccccc1)C(=O)N[C@H](C(=O)N[C@@H](CC(N)=O)C(=O)N[C@@H](Cc1c[nH]c2ccccc12)C(=O)N[C@@H](CC(C)C)C(=O)N[C@@H](CC(C)C)C(=O)N[C@@H](C)C(=O)N[C@@H](CCC(N)=O)C(=O)N[C@@H](CCCCN)C(=O)NCC(=O)N[C@@H](CCCCN)C(=O)N[C@@H](CCCCN)C(=O)N[C@@H](CC(N)=O)C(=O)N[C@@H](CC(=O)O)C(=O)N[C@@H](Cc1c[nH]c2ccccc12)C(=O)N[C@@H](CCCCN)C(=O)N[C@@H](Cc1c[nH]cn1)C(=O)N[C@@H](CC(N)=O)C(=O)N[C@H](C(=O)N[C@H](C(=O)N[C@@H](CCC(N)=O)C(=O)O)[C@@H](C)O)[C@@H](C)CC)C(C)C)[C@@H](C)CC [GIP, glucose-dependent insulinotropic polypeptide] | 10,016 ± 1,524 pmol insulin secreted/40 min | 6.1 fold | 1.5 fold | 20 min | 7,998 ± 1,263 pmol insulin secreted/40 min | 4.6 fold | 1.7 fold | ≤ 10 min | 10,062 ± 2,290 pmol insulin secreted/40 min | 8.7 fold | 1.9 fold | approximately fourfold | ineffective | ~8 bpm | 10–15 mmHg | 14% |  | 
MLTKFETKSARVKGLSFHPKRPWIL [xenin-25, Xenin-25] |  |  |  |  |  |  |  |  |  |  |  |  |  | no effect | no effect | 21% | 2.5 ± 0.3 min | 
neurotensin |  |  |  |  |  |  |  |  |  |  |  |  |  |  |  |  |  | no significant change
